According to ChEMBL document CHEMBL3286380, “Design and synthesis of lupeol analogues and their glucose uptake stimulatory effect in L6 skeletal muscle cells” (Bioorg Med Chem Lett, 2014):
Blank lines part the entries; values can stand above or below the molecule they belong to. Calls of active or inactive are those of the source. The rule behind the calls is not given here.

What was measured:
[1] = system: L6; assay: Increase in 2-[3H]-deoxyglucose uptake in rat L6 cells at 10 uM after 16 hrs by scintillation counting analysis (reference value: 0%); format: functional
[2] = target: T1, Insulin receptor substrate 1 (Rattus norvegicus) (UniProt P35570); assay: Increase in IRS-1-mediated Akt phosphorylation in rat L6 cells at 10 uM treated for 16 hrs followed by incubation for 3 hrs in serum free medium and insulin stimulation for 20 mins by Western blot analysis; format: cell-based
T1 sequence (whole entry): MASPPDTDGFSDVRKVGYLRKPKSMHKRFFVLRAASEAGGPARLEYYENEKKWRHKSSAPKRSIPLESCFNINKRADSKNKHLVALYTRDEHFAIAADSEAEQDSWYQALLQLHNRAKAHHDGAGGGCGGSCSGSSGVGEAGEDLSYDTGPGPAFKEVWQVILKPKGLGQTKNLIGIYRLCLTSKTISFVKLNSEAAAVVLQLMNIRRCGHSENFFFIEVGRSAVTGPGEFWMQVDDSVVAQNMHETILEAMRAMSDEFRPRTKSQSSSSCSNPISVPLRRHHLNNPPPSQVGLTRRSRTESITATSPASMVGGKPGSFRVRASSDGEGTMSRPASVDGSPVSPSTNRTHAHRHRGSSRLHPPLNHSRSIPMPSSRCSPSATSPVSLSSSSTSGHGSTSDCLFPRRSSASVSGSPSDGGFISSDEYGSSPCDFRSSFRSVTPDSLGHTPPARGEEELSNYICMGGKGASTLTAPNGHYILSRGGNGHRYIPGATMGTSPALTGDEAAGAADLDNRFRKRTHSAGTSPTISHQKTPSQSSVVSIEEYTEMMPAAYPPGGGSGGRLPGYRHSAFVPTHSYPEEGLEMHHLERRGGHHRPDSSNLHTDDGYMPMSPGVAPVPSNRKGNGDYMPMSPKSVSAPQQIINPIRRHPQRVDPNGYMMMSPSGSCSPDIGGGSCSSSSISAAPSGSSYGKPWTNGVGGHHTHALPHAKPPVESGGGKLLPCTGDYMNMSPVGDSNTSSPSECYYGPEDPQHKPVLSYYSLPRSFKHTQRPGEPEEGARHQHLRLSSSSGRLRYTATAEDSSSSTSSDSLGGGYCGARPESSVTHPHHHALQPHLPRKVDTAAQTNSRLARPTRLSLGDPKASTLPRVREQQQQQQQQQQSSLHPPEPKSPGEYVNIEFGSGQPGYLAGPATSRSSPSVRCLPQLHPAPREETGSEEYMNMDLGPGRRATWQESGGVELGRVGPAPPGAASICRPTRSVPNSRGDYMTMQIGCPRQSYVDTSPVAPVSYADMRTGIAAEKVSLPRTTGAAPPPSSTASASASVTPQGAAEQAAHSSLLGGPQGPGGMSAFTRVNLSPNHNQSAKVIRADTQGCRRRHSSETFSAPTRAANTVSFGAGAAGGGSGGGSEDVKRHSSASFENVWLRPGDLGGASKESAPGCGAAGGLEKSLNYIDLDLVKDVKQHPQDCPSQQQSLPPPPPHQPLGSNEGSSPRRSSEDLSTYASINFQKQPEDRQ
How it was run: (§1)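 L6 myotubes were exposed to compound (10 μM) for 16 h, serum-free for the last 3 h. One subset then received insulin (100 nM) for 20 min. Cells were lysed and equal protein amounts were western blotted. Densitometry gave pIRβ/IRβ, pIRS-1/IRS-1 and pAKT/AKT ratios. Three independent experiments, mean SEM.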

[3] = system: L6; assay: Increase in 2-[3H]-deoxyglucose uptake in rat L6 cells after 16 hrs by scintillation counting analysis; format: functional, cell-based
How it was run: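 Dose–response in L6 myotubes: vehicle (DMSO) or compound at 5, 10, 25 µM for 16 h before glucose uptake measurement; rosiglitazone 10 µM as positive control. Expressed as fold stimulation over control; mean ± SE of three independent experiments, each in triplicate.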

[4] = system: 3T3-L1; assay: Potentiation of insulin-stimulated 2-[3H]-deoxyglucose uptake in mouse 3T3L1 cells at 10 uM treated for 16 hrs followed by incubation for 3 hrs in serum free medium and insulin stimulation for 20 mins by scintillation counting analysis; format: functional, cell-based
How it was run: (§2)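 Cells (L6 myotubes, 3T3-L1 adipocytes or HepG2 hepatic cells) treated with compound (10 µM) for 16 h, last 3 h serum-free, with or without insulin (100 nM, 20 min) before glucose uptake. Reported as fold stimulation over basal control; mean ± SE of three independent experiments, each in triplicate.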

[5] = system: L6; assay: Potentiation of insulin-stimulated 2-[3H]-deoxyglucose uptake in rat L6 cells at 10 uM treated for 16 hrs followed by incubation for 3 hrs in serum free medium and insulin stimulation for 20 mins by scintillation counting analysis; format: functional, cell-based; how it was run: as §2
[6] = target: 5'-AMP-activated protein kinase catalytic subunit alpha-1 (Rattus norvegicus) (UniProt P54645); assay: Effect on AMPK-alpha phosphorylation at Thr-172 residue in rat L6 cells at 10 uM after 16 hrs by immunoblot analysis; format: cell-based
Sequence of 5'-AMP-activated protein kinase catalytic subunit alpha-1 (Rattus norvegicus) (P54645 whole entry): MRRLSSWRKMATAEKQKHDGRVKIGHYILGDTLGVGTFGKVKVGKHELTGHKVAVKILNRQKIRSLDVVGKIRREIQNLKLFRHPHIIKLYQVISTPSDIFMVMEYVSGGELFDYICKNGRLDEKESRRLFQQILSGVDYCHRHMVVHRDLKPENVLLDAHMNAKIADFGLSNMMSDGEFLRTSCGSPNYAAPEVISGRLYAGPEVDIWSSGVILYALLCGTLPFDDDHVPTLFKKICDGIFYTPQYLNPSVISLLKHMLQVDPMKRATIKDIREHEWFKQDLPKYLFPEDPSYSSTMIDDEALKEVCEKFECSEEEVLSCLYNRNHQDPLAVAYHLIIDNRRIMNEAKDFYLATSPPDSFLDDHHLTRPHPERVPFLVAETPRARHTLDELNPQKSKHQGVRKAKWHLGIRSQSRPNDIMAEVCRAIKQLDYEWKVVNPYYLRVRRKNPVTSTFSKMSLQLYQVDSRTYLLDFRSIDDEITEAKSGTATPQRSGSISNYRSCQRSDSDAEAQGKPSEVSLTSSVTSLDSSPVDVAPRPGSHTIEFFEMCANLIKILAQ
How it was run: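 L6 myotubes exposed to compound (10 µM) for 16 h, then lysed; western blot for phospho-AMPK (Thr-172), quantified by densitometry relative to total AMPK. Mean ± SEM of three independent experiments.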

[7] = system: HepG2; assay: Potentiation of insulin-stimulated 2-[3H]-deoxyglucose uptake in human HepG2 cells at 10 uM treated for 16 hrs followed by incubation for 3 hrs in serum free medium and insulin stimulation for 20 mins by scintillation counting analysis; format: functional, cell-based; how it was run: as §2
[8] = target: Insulin receptor (Rattus norvegicus) (UniProt P15127); assay: Effect on IR-beta phosphorylation in rat L6 cells at 10 uM treated for 16 hrs followed by incubation for 3 hrs in serum free medium and insulin stimulation for 20 mins by Western blot analysis; format: cell-based; how it was run: as §1
Sequence of Insulin receptor (Rattus norvegicus) (P15127 27-759 limits assumed): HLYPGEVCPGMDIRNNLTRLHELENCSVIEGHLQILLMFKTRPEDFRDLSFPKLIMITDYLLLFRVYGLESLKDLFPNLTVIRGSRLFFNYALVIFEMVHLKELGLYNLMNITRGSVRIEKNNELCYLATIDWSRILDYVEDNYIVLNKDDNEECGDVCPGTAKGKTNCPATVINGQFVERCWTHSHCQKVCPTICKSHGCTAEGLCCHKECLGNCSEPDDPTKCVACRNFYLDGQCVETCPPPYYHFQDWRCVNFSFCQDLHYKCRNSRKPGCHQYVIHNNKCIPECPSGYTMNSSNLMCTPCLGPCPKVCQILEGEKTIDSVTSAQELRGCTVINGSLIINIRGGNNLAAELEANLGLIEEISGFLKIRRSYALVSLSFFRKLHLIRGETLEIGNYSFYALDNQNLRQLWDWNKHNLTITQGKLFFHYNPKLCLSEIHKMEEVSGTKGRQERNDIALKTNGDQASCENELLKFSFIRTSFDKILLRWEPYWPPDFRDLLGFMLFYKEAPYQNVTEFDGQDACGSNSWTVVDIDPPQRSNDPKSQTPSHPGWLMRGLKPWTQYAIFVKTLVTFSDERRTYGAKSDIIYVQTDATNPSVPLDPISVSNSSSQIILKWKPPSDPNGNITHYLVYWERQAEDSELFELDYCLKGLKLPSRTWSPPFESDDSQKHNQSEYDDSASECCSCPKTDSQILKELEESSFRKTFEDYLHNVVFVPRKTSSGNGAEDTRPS
Sequence of Insulin receptor (Rattus norvegicus) (P15127 764-1383 limits assumed): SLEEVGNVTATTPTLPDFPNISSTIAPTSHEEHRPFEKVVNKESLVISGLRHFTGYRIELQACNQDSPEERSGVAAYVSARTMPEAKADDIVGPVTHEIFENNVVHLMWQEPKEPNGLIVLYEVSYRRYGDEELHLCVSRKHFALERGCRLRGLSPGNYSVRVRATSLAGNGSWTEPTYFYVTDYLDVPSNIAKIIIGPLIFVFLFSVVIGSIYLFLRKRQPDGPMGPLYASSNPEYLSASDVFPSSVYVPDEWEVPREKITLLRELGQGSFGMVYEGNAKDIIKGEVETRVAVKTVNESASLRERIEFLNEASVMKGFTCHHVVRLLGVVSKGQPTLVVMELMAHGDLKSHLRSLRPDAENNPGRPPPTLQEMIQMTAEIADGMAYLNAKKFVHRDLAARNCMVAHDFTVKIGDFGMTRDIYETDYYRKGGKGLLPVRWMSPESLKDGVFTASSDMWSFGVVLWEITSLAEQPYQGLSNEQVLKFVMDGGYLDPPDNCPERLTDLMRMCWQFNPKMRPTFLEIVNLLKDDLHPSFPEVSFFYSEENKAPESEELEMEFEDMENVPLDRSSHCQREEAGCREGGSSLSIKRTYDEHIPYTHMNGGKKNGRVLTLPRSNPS

[9] = target: T1, Insulin receptor substrate 1 (Rattus norvegicus); assay: Increase in IRS-1 phosphorylation in rat L6 cells at 10 uM treated for 16 hrs followed by incubation for 3 hrs in serum free medium and insulin stimulation for 20 mins by Western blot analysis; format: cell-based; how it was run: as §1
[10] = target: T2, Solute carrier family 2, facilitated glucose transporter member 4 (Rattus norvegicus) (UniProt P19357); assay: Induction of GLUT4 translocation to cell surface in rat L6-GLUT4myc cells at 10 uM treated for 16 hrs followed by incubation for 3 hrs in serum free medium and insulin stimulation for 20 mins; format: cell-based
T2 sequence (whole entry): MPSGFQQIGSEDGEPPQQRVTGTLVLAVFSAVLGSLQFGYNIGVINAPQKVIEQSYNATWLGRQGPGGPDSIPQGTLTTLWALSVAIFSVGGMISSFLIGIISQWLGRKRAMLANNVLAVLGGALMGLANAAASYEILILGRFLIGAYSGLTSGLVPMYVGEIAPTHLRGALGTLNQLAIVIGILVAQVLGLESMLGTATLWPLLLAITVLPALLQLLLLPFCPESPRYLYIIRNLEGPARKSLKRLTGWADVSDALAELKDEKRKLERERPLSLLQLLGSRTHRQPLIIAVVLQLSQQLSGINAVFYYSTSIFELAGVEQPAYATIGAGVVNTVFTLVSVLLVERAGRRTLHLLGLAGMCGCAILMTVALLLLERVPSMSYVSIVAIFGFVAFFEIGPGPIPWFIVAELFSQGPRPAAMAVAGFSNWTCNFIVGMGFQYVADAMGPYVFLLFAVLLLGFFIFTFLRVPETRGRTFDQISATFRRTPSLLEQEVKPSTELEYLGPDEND
How it was run: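 L6-GLUT4myc myotubes given compound (10 µM) for 16 h, the final 3 h in serum-free medium; a subset stimulated with insulin (100 nM) for 20 min before measuring surface GLUT4myc. Fold over basal control; mean ± SE, three independent experiments in triplicate.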

[11] = system: L6; assay: Potentiation of insulin-stimulated 2-[3H]-deoxyglucose uptake in rat L6 cells at 10 uM treated for 16 hrs followed by incubation for 3 hrs in serum free medium and insulin stimulation for 20 mins by scintillation counting analysis in presence of PI3K inhibitor wortmannin; format: functional, cell-based
How it was run: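 L6 myotubes were given compound (10 μM) for 16 h, with or without wortmannin (50 nM). Insulin treatment followed, then glucose uptake was measured. Values are expressed as fold stimulation over basal control.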

[12] = system: L6; assay: Increase in 2-[3H]-deoxyglucose uptake in rat L6 cells at 10 uM after 16 hrs by scintillation counting analysis relative to lupeol; format: functional

Structure (SMILES): C=C(C)[C@@H]1CC[C@]2(C)CC[C@]3(C)[C@H](CC[C@@H]4[C@@]5(C)CC[C@H](O)C(C)(C)[C@@H]5CC[C@]43C)[C@@H]12 [LUPEOL]
Activity [1]: 26.8%

Structure (SMILES): CC(=O)O[C@H]1CC[C@]2(C)[C@H]3CC[C@@H]4[C@H]5[C@H]([C@@H]6C=COC6)CC[C@]5(C)CC[C@@]4(C)[C@]3(C)CC[C@H]2C1(C)C
Activity [1]: 3.6%

Structure (SMILES): C=CCOCC(=C)[C@@H]1CC[C@]2(C)CC[C@]3(C)[C@H](CC[C@@H]4[C@@]5(C)CC[C@H](OC(C)=O)C(C)(C)[C@@H]5CC[C@]43C)[C@@H]12
Activity [1]: 8.5%

Structure (SMILES): CC(C)C(Br)C(=O)O[C@H]1CC[C@]2(C)[C@H]3CC[C@@H]4[C@H]5[C@H]([C@H]6C=NN(C(=O)C(Br)C(C)C)C6)CC[C@]5(C)CC[C@@]4(C)[C@]3(C)CC[C@H]2C1(C)C (stereo partly specified)
Activity [1]: 8.4%

Structure (SMILES): C#CCOCC(=C)[C@@H]1CC[C@]2(C)CC[C@]3(C)[C@H](CC[C@@H]4[C@@]5(C)CC[C@H](OC(C)=O)C(C)(C)[C@@H]5CC[C@]43C)[C@@H]12
Activity [1]: 19.2%

Structure (SMILES): C=C(C=O)[C@@H]1CC[C@]2(C)CC[C@]3(C)[C@H](CC[C@@H]4[C@@]5(C)CC[C@H](OC(=O)CCc6ccc(Cl)cc6)C(C)(C)[C@@H]5CC[C@]43C)[C@@H]12
Activity [1]: 0.5%

Structure (SMILES): CC1(C)[C@@H](O)CC[C@]2(C)[C@H]3CC[C@@H]4[C@H]5[C@H]([C@H]6C=NNC6)CC[C@]5(C)CC[C@@]4(C)[C@]3(C)CC[C@@H]12
Activity [1]: 16.1%

Structure (SMILES): C=C(C=O)[C@@H]1CC[C@]2(C)CC[C@]3(C)[C@H](CC[C@@H]4[C@@]5(C)CC[C@H](O)C(C)(C)[C@@H]5CC[C@]43C)[C@@H]12
Activity [2]: Active
Activity [3]: Dose-dependent effect
EC50 [3]: 4.2 µM
Activity [4]: Active
Activity [1]: 173.1%
Activity [5]: Active
Activity [6]: inactive
Activity [7]: Active
Activity [8]: inactive
Activity [9]: Active
Activity [10]: Active
Activity [11]: inactive

Structure (SMILES): C=C(CO)[C@@H]1CC[C@]2(C)CC[C@]3(C)[C@H](CC[C@@H]4[C@@]5(C)CC[C@H](OC(C)=O)C(C)(C)[C@@H]5CC[C@]43C)[C@@H]12
Activity [1]: 22.2%

Activity [2]: Active
Activity [6]: inactive
Activity [8]: inactive
Activity [9]: Active
Activity [10]: Active
Structure (SMILES): CC1(C)[C@@H](OC(=O)/C=C/c2ccccc2)CC[C@]2(C)[C@H]3CC[C@@H]4[C@H]5[C@H](C6C=NN(C(=O)/C=C/c7ccccc7)C6)CC[C@]5(C)CC[C@@]4(C)[C@]3(C)CC[C@@H]12 (stereo partly specified)
Activity [3]: Dose-dependent effect
EC50 [3]: 4.9 µM
Activity [4]: Active
Activity [1]: 107.3%
Activity [5]: Active
Activity [7]: Active
Activity [11]: inactive

Structure (SMILES): CC1(C)[C@@H](O)CC[C@]2(C)[C@H]3CC[C@@H]4[C@H]5[C@H]([C@@H](C=O)C(O)c6ccccc6)CC[C@]5(C)CC[C@@]4(C)[C@]3(C)CC[C@@H]12 (stereo partly specified)
Activity [1]: 6.4%

Activity [6]: inactive
Activity [10]: Active
Structure (SMILES): C=C(C=O)[C@@H]1CC[C@]2(C)CC[C@]3(C)[C@H](CC[C@@H]4[C@@]5(C)CC[C@H](OC(C)=O)C(C)(C)[C@@H]5CC[C@]43C)[C@@H]12
Activity [3]: Dose-dependent effect
EC50 [3]: 5.2 µM
Activity [4]: Active
fold change (FC) [12]: 4.5
Activity [1]: 114.1%
Activity [5]: Active
Activity [7]: Active

Structure (SMILES): CN(CCOc1ccc(CC2SC(=O)NC2=O)cc1)c1ccccn1 (stereo unspecified) [ROSIGLITAZONE]
EC50 [3]: 4.8 µM
Activity [1]: 112.4%

Activity [6]: inactive
Activity [10]: Active
Structure (SMILES): C=C(C=O)[C@@H]1CC[C@]2(C)CC[C@]3(C)[C@H](CC[C@@H]4[C@@]5(C)CC[C@H](OC(=O)/C=C/c6ccccc6)C(C)(C)[C@@H]5CC[C@]43C)[C@@H]12
Activity [3]: Dose-dependent effect
EC50 [3]: 6.2 µM
Activity [4]: Active
Activity [1]: 98.3%
Activity [5]: Active
Activity [7]: Active

Structure (SMILES): CC1(C)[C@@H](O)CC[C@]2(C)[C@H]3CC[C@@H]4[C@H]5[C@H]([C@H]6C=NOC6c6ccccc6)CC[C@]5(C)CC[C@@]4(C)[C@]3(C)CC[C@@H]12 (stereo partly specified)
Activity [1]: 13.2%

Structure (SMILES): C=CC1=COC[C@@H]1[C@@H]1CC[C@]2(C)CC[C@]3(C)[C@H](CC[C@@H]4[C@@]5(C)CC[C@H](OC(C)=O)C(C)(C)[C@@H]5CC[C@]43C)[C@@H]12
Activity [1]: 2.1%

Structure (SMILES): CC1(C)[C@@H](OC(=O)CCc2ccc(Cl)cc2)CC[C@]2(C)[C@H]3CC[C@@H]4[C@H]5[C@H]([C@H]6C=NN(C(=O)CCc7ccc(Cl)cc7)C6)CC[C@]5(C)CC[C@@]4(C)[C@]3(C)CC[C@@H]12
Activity [1]: 2.8%

Structure (SMILES): C=C(C=O)[C@@H]1CC[C@]2(C)CC[C@]3(C)[C@H](CC[C@@H]4[C@@]5(C)CC[C@H](OC(=O)C(Br)C(C)C)C(C)(C)[C@@H]5CC[C@]43C)[C@@H]12 (stereo partly specified)
Activity [1]: 3.1%
